# Source: ChEMBL document CHEMBL1909500, “Synthesis and in vitro anticancer activity of 6,7-methylenedioxy (or 5-hydroxy-6-methoxy)-2-(substituted selenophenyl)quinolin-4-one analogs” (Eur J Med Chem, 2011)
# Legend:
# [1] = test system: HL-60; assay: Cytotoxicity against human HL60 cells after 48 hrs by MTT assay; type: functional, cell-based; conditions: HL-60, 48 h
# Procedure, shortened: (§1)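 H460 or HL-60 cells were exposed to vehicle or compound for 48 h. Growth was read by MTT reduction at 570 nm, and IC50 was calculated.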
# [2] = Cytotoxicity against human Hep3B cells after 48 hrs by MTT assay; type: functional, cell-based, Hep 3B2
# Procedure, shortened: (§2)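 Hep 3B (hepatoma) or Detroit 551 (normal skin) cells, grown at 37 °C and 5% CO₂ in DMEM with 10% FBS, penicillin/streptomycin and 1% L-glutamine, were used in log phase. Cells were exposed to vehicle or compound for 48 h. Growth was read by MTT reduction at 570 nm, and IC50 was calculated.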
# [3] = test system: NCI-H460; assay: Cytotoxicity against human H460 cells after 48 hrs by MTT assay; type: functional, cell-based; conditions: NCI-H460, 48 h; procedure, shortened: as §1
# [4] = test system: Detroit 551; assay: Cytotoxicity against human Detroit 551 cells after 48 hrs by MTT assay; type: cell-based; conditions: Detroit 551, 48 h; procedure, shortened: as §2
# [5] = test system: Detroit 551; assay: Selectivity ratio of IC50 for human Detroit 551 cells to IC50 for human Hep3B cells
# [6] = test system: Detroit 551; assay: Selectivity ratio of IC50 for human Detroit 551 cells to IC50 for human H460 cells
SMILES,IC50 [1] [nM],IC50 [2] [nM],IC50 [3] [nM],IC50 [4] [nM],Ratio IC50 [5],Ratio IC50 [6]
O=c1cc(-c2ccc[se]2)[nH]c2cc3c(cc12)OCO3,500,800,1000,50000,50,50
Cc1ccc(-c2cc(=O)c3cc4c(cc3[nH]2)OCO4)s1,300,700,400,> 5000,,
COc1ccc2[nH]c(-c3cc[se]c3)cc(=O)c2c1,700,3700,2300,> 10000,,
COc1ccc2[nH]c(-c3ccc[se]3)cc(=O)c2c1O,1100,700,400,100000,,
COc1ccc2[nH]c(-c3ccc[se]3)cc(=O)c2c1OC,7700,> 100000,91500,> 100000,,
Oc1cc(-c2ccco2)nc2cc3c(cc12)OCO3,6800,> 15000,> 15000,> 15000,,
O=c1cc(-c2cc[se]c2)[nH]c2cc3c(cc12)OCO3,900,800,1400,> 10000,,
COc1ccc2[nH]c(-c3cc[se]c3)cc(=O)c2c1OC,1700,100000,100000,> 100000,,
COc1ccc2[nH]c(-c3ccc[se]3)cc(=O)c2c1,600,3200,2400,> 10000,,
COc1ccc2[nH]c(-c3cc[se]c3)cc(=O)c2c1O,400,300,800,> 100000,,
COc1ccc2[nH]c(-c3ccc(C)[se]3)cc(=O)c2c1OC,3100,> 50000,> 50000,> 50000,,
COc1ccc2[nH]c(-c3ccc(C)[se]3)cc(=O)c2c1,400,3000,2000,> 10000,,
COc1ccc2[nH]c(-c3ccc(C)[se]3)cc(=O)c2c1O,400,800,900,> 50000,,
O=c1cc(-c2ccsc2)[nH]c2cc3c(cc12)OCO3,900,2200,4300,> 25000,,
Oc1cc(-c2cccs2)nc2cc3c(cc12)OCO3,1000,700,1000,> 5000,,
Cc1ccc(-c2cc(=O)c3cc4c(cc3[nH]2)OCO4)o1,4300,10000,9800,> 10000,,
O=c1cc(-c2ccoc2)[nH]c2cc3c(cc12)OCO3,3400,9600,15800,> 25000,,
